Screening results from PubChem.
SR-BI DiI-HDL act: activators of SR-BI mediated DiI-HDL uptake, primary screen, ldlA[mSR-BI] CHO cells, DiI fluorescence; 3 h; 100 = double the neutral-control signal; activation, % at 12.5 µM; actives 0.096% (n = 320,000);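 active = mean replicate activation of at least 60% and every replicate at or above 60%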;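 note: 0% = median plate neutral-control signal and 100% = twice that signal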
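System: LDL receptor-deficient CHO ldlA cells overexpressing murine SR-BI | Timing: 3 h uptake period with compound, 37 °C | Medium: HEPES-buffered (25 mM, pH 7.4) F12 plus 0.5% BSA | Dosing: Single-point compound dose | Signal: Bottom-read fluorescence, 550/595 nm | Read-out: Retained DiI signal reflecting DiI-HDL uptake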
Neddylation inh: inhibitors of cullin neddylation, primary screen, biochemical, TR-FRET, uHTS, NAE and Ubc12; NEDD8-conjugating enzyme Ubc12 (Homo sapiens) + NEDD8-activating enzyme E1 regulatory …; inhibition, % at 25 µM; actives 0.58% (n = 360,000); in the data active = inhibition above about 36%
Target sequence (P61081 whole entry, looked up): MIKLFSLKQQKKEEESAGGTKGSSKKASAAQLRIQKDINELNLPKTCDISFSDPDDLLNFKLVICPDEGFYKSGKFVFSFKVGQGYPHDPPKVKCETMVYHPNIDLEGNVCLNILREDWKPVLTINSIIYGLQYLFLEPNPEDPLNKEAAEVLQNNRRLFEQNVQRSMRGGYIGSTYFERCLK
Target sequence (Q13564 whole entry, looked up): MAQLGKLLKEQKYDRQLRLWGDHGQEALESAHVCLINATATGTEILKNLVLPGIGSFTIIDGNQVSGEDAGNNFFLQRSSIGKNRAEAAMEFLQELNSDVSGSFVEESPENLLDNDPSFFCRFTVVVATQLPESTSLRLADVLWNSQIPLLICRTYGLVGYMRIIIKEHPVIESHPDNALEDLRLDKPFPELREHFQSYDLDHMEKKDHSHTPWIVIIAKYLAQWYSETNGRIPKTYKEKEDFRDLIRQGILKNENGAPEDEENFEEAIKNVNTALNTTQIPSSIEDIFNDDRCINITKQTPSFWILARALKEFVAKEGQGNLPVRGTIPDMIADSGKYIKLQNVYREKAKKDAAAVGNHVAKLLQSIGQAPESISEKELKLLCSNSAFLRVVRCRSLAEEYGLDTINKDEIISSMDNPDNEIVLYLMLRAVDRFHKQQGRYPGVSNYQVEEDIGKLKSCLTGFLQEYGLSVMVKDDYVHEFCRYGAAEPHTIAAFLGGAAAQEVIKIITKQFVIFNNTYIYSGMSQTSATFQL
UBC13 polyUb: UBC13 polyubiquitin chain formation inhibitors, primary screen, biochemical, TR-FRET, uHTS. actives 0.47% (n = 330,000). Ubiquitin-conjugating enzyme E2 N (Homo sapiens), P61088. inhibition, % at 20 µM; in the data active = inhibition above about 45%, passing the limit was not always enough
SR-BI DiI inh: inhibitors of SR-BI mediated HDL lipid uptake, primary screen, ldlA[mSR-BI] cells, fluorescence, single point | Scavenger receptor class B member 1 (Mus musculus), Q61009 | ldlA[mSR-BI] CHO cells, DiI-HDL uptake fluorescence, 3 h | inhibition, % at 12.5 µM | actives 0.96% (n = 320,000) | AID 488896, 2010;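 active = mean replicate inhibition of at least 70% and a set share of replicates each scoring 70 or more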;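 note: 0% = median of neutral control wells and 100% = median of positive control wells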
Casp3 counter: CASP3 inhibitor validation, counterassay for project on UBE2N polyubiquitination blockers, biochemical, one dose; Recombinant caspase-3, Caspase-Glo 3/7 luminescence, 60 min; actives 4% (n = 1,400); AID 488856, 2010; inhibition, % at 20 µM; shares compounds with UBC13 polyUb;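 active = mean inhibition across replicates above about 26%, limit read from the data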;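 note: plate controls were DMSO with caspase-3 for no effect and DMSO wells lacking enzyme for full effect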
UBC13 conf: UBC13 polyubiquitination inhibitors, single-point retest, confirmation, biochemical, TR-FRET, single concentration; shares compounds with UBC13 polyUb; inhibition, % at 10 µM; actives 68% (n = 1,400); in the data active = inhibition above about 45%
The depositor's hits bear a star. Most compounds without a hit are left out; they make up all but 1.9% or so of the library.

Cc1ncc(S(=O)(=O)c2ccc(Cl)cc2)c(N)n1 was read as SR-BI DiI-HDL act 5, Neddylation inh 1, UBC13 polyUb 45*, SR-BI DiI inh -5, Casp3 counter -1 and UBC13 conf 49*.
C#CCOCCOCCOCCNc1nc(N2CCN(C(=O)[C@H](CCCCN)n3cc([C@@H](N)CC(N)=O)nn3)CC2)nc(N2CCN(C(=O)[C@H](CCCCN)n3cc([C@@H](N)CC(N)=O)nn3)CC2)n1 was read as SR-BI DiI-HDL act 9, Neddylation inh -15, UBC13 polyUb 108*, SR-BI DiI inh -9, Casp3 counter -2 and UBC13 conf 111*.
O=S(=O)(Cc1ccccc1)CS(=O)(=O)Cc1ccccc1 was read as SR-BI DiI-HDL act 15, Neddylation inh -3 and SR-BI DiI inh -15.
O=C(Nc1ccccc1)Nc1sccc1-c1nc2ccccc2s1 was read as SR-BI DiI-HDL act -60, Neddylation inh 22, UBC13 polyUb 12 and SR-BI DiI inh 60.
`O=C(CCCn1c(=S)[nH]c2ccc(Br)cc2c1=O)N1CCN(c2ccccn2)CC1` gave SR-BI DiI-HDL act -19, Neddylation inh -15, UBC13 polyUb 45*, SR-BI DiI inh 19, Casp3 counter -2 and UBC13 conf 44.
O=C1C(CO)C(CO)C(CO)C1CO (stereo not given) was read as SR-BI DiI-HDL act 24, Neddylation inh -4 and SR-BI DiI inh -24.
Screening Fc1ccc(C2=NN(c3ccccc3)C(c3ccco3)C2)cc1 (stereo not given) returned SR-BI DiI-HDL act -21, UBC13 polyUb 16 and SR-BI DiI inh 21.
For COc1cc2c(cc1NC(=O)CSc1ccc(C)cc1)oc1ccccc12 the results were SR-BI DiI-HDL act -46, Neddylation inh 13, UBC13 polyUb 8 and SR-BI DiI inh 46.
For COc1ccccc1OCC(=O)Nc1cccc(-c2nnc(-c3ccco3)o2)c1 the results were SR-BI DiI-HDL act -16, Neddylation inh 22, UBC13 polyUb 14 and SR-BI DiI inh 16.
For COc1ccc(Cl)cc1NC(=O)c1cc(-c2ccccc2O)n[nH]1 the results were SR-BI DiI-HDL act -90, Neddylation inh 10, UBC13 polyUb 0 and SR-BI DiI inh 90*.
C#CCOCCOCCOCCNc1nc(N2CCN(C(=O)[C@H](CCCN=C(N)N)n3cc(C(N)[C@@H](C)CC)nn3)CC2)nc(N2CCN(C(=O)[C@H](CCCCN)n3cc([C@@H](N)[C@H](C)CC)nn3)CC2)n1 (stereo not given in full) was read as SR-BI DiI-HDL act -6, Neddylation inh -18, UBC13 polyUb 95*, SR-BI DiI inh 6, Casp3 counter 1 and UBC13 conf 88*.
For CCc1nnc(NC(=O)c2ccc(S(=O)(=O)N3CCCC(C)C3)cc2)s1 (stereo not given) the results were SR-BI DiI-HDL act -7, Neddylation inh 2, UBC13 polyUb 7 and SR-BI DiI inh 7.
`COc1cc(/C=N/NC(N)=S)ccc1OCc1ccc(C)cc1` gave SR-BI DiI-HDL act -66, Neddylation inh -7, UBC13 polyUb 7 and SR-BI DiI inh 66.
For Cc1ccc(CNC(=O)CSc2nc3ccsc3c(=O)n2Cc2ccc(C(=O)O)cc2)cc1 the results were SR-BI DiI-HDL act 26, Neddylation inh -1, UBC13 polyUb 56*, SR-BI DiI inh -26, Casp3 counter 6 and UBC13 conf 64*.
For COc1ccc(Br)cc1CN(C)C(C)C(=O)Nc1cc([N+](=O)[O-])ccc1OC (stereo not given) the results were SR-BI DiI-HDL act -39, Neddylation inh -8, UBC13 polyUb 11 and SR-BI DiI inh 39.
`Cc1ccc(C(=O)Nc2ccc(C(=O)N/N=C/c3ccccn3)cc2)cc1` gave SR-BI DiI-HDL act -76, Neddylation inh -4, UBC13 polyUb -6 and SR-BI DiI inh 76*.
`CCN(CC)CCC(c1ccc(N(C)C)cc1)c1c(OC)cc(OC)c2c(-c3ccccc3)cc(=O)oc12` (stereo not given) gave SR-BI DiI-HDL act 19, Neddylation inh -8, UBC13 polyUb 50*, SR-BI DiI inh -19, Casp3 counter -2 and UBC13 conf 26.
Screening COc1ccc(Cc2c(-c3cccc(Cl)c3)nc3c(C)cc(Br)cn23)c(C)c1 returned Neddylation inh -131.
CCSc1ccc2c(c1)N(CCCN1CCN(C)CC1)c1ccccc1S2 was read as SR-BI DiI-HDL act -14, Neddylation inh -21, UBC13 polyUb 75*, SR-BI DiI inh 14, Casp3 counter -2 and UBC13 conf 64*.
`Cc1cc(-c2cc(NC=O)c3ncc(-c4cccc(C(=O)NCCN(C)C)c4)n3c2)cc(C)c1O` gave Neddylation inh 11.
Screening Cc1ccc(-n2nc(C)c3c(C)c(CCC(=O)NCC4CCCO4)c(=O)n(C)c32)cc1 (stereo not given) returned SR-BI DiI-HDL act 1, Neddylation inh -116, UBC13 polyUb 1 and SR-BI DiI inh -1.
O=C(Cn1cc(C(F)(F)F)ccc1=O)NCC1CCCO1 (stereo not given) was read as SR-BI DiI-HDL act -9, Neddylation inh -15, UBC13 polyUb 0 and SR-BI DiI inh 9.
For CCNC(=O)CN1c2cccc3cccc(c23)S1(=O)=O the results were SR-BI DiI-HDL act 36, Neddylation inh 36, UBC13 polyUb 5 and SR-BI DiI inh -36.
Cc1ccc(CNC(=O)CSc2ncc(C(=O)Nc3ccccc3)c(=O)n2C)cc1 was read as SR-BI DiI-HDL act -10, Neddylation inh 25, UBC13 polyUb 55*, SR-BI DiI inh 10, Casp3 counter 95* and UBC13 conf 63*.
Screening C#CCOCCOCCOCCNc1nc(N2CCN(C(=O)C([C@@H](C)O)n3cc([C@@H](N)CCCCN)nn3)CC2)nc(N2CCN(C(=O)[C@H](CCCCN)n3cc([C@@H](N)CC(N)=O)nn3)CC2)n1 (stereo not given in full) returned SR-BI DiI-HDL act 13, Neddylation inh -15, UBC13 polyUb 103*, SR-BI DiI inh -13, Casp3 counter 1 and UBC13 conf 106*.
`Cc1ccc(-c2csc(NC(=O)C[n+]3cc(-c4ccc(C)cc4)n4c3CCC4)n2)cc1` gave SR-BI DiI-HDL act -25, Neddylation inh -1, UBC13 polyUb 60*, SR-BI DiI inh 25, Casp3 counter 1 and UBC13 conf 70*.
Screening CCn1c(=O)c2cc(C(=O)NCCN(C)C)sc2c2ccccc21 returned SR-BI DiI-HDL act -23, UBC13 polyUb 46*, SR-BI DiI inh 23, Casp3 counter -1 and UBC13 conf 35.
Screening COc1cccc(NC(=O)N2CCN(c3nc(-c4cccc(OC)c4)cs3)CC2)c1 returned Neddylation inh -13 and UBC13 polyUb -8.
CCOc1ccc2c(C)nc(NC3=NC(C)(C)C=C(C)N3)nc2c1 was read as SR-BI DiI-HDL act -29, Neddylation inh 21, UBC13 polyUb 37 and SR-BI DiI inh 29.
